Reference: ChEMBL document CHEMBL1138528, “Discovery of tetrasubstituted imidazolines as potent and selective neuropeptide Y Y5 receptor antagonists: reduced human ether-a-go-go related gene potassium channel binding affinity and potent antiobesity effect” (J Med Chem, 2009)
The source made the active and inactive calls. The rule behind the calls is not given here.

Columns and labels:
[1] = tested on: Mus musculus; assay: Reduction in body weight in moderately high fat diet-induced obese Y5 receptor-deficient mouse model at 3 mg/kg, po BID 15 days; format: functional, organism-based; design: dose 3 mg/kg
[2] = Cmax in Beagle dog at 2 mg/kg, iv; format: ADME, organism-based, Canis lupus familiaris; design: dose 2 mg/kg, route intravenous; conditions: in vivo
[3] = tested on: Canis familiaris; assay: Cardiotoxicity in Beagle dog assessed as adverse events at 2 mg/kg, iv; format: toxicity, organism-based, Canis lupus familiaris; design: dose 2 mg/kg, route intravenous; conditions: in vivo
[4] = tested on: Canis familiaris; assay: Cardiotoxicity in Beagle dog assessed as change in mean arterial pressure at 5 mg/kg, iv; format: toxicity, organism-based, Canis lupus familiaris, Artery; design: dose 5 mg/kg, route intravenous; conditions: in vivo
[5] = tested on: Canis familiaris; assay: Cardiotoxicity in Beagle dog assessed as change in left ventricular systolic pressure at 5 mg/kg, iv; format: toxicity, organism-based, Canis lupus familiaris, Heart left ventricle; design: dose 5 mg/kg, route intravenous; conditions: in vivo
[6] = tested on: Canis familiaris; assay: Cardiotoxicity in Beagle dog assessed as change in cardiac contractility pressure at 5 mg/kg, iv; format: toxicity, organism-based, Canis lupus familiaris, Heart; design: dose 5 mg/kg, route intravenous; conditions: in vivo
[7] = tested on: Canis familiaris; assay: Cardiotoxicity in Beagle dog assessed as change in cardiac output pressure at 5 mg/kg, iv; format: toxicity, organism-based, Canis lupus familiaris, Heart; design: dose 5 mg/kg, route intravenous; conditions: in vivo
[8] = tested on: Canis familiaris; assay: Cardiotoxicity in Beagle dog assessed as change in femoral blood flow at 5 mg/kg, iv; format: toxicity, organism-based, Canis lupus familiaris; design: dose 5 mg/kg, route intravenous; conditions: in vivo
[9] = tested on: Canis familiaris; assay: Cardiotoxicity in Beagle dog assessed as prolongation of QTc interval at 5 mg/kg, iv; format: toxicity, organism-based, Canis lupus familiaris; design: dose 5 mg/kg, route intravenous; conditions: in vivo
[10] = Cmax in Beagle dog at 5 mg/kg, iv; format: ADME, organism-based, Canis lupus familiaris; design: dose 5 mg/kg, route intravenous; conditions: in vivo
[11] = tested on: Rattus norvegicus; assay: Inhibition of D-[Trp34]NPY-induced acute food intake in Sprague-Dawley rat at 0.3 mg/kg, po pretreated 2 hrs prior to D-[Trp34]NPY challenge measured after 2 hrs; format: functional
How it was run: (§1)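 SD rats (10-15 weeks) with stereotaxic third-ventricle cannula, tested ≥1 wk post-surgery in light cycle. Oral dose in 0.5% methylcellulose, then 2 h later D-Trp34NPY 1 µg/0.4 µL in aCSF into third ventricle; food intake over 2 h. Mean ± SEM, n = 5-9; Dunnett's test versus agonist-only group.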

[12] = Octanol-water distribution coefficient, log D at pH 7.4; format: physicochemical
[13] = Metabolic stability in rat hepatocytes assessed as hepatic clearance by serum incubation method; format: ADME, cell-based, Liver, Hepatocyte
[14] = Plasma concentration in Sprague-Dawley rat at 10 mg/kg, po after 2 hrs; format: ADME, organism-based; design: dose 10 mg/kg, route oral
How it was run: (§2)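 Male SD rats (7-10 weeks, 200-400 g) dosed orally at 10 mg/kg in 0.5% methylcellulose; at 2 h aortic blood taken under isoflurane. Plasma, brain homogenate (sonicated in water) and CSF deproteinized with 3-fold ethanol plus internal standard, -20 °C 20 min, centrifuged; LC/MS/MS with relative calibration curve. Mean, n = 2-3.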

[15] = tested on: Brain; assay: Drug level in Sprague-Dawley rat brain at 10 mg/kg, po after 2 hrs; format: ADME, organism-based; design: dose 10 mg/kg, route oral; conditions: in vivo; how it was run: as §2
[16] = tested on: Cerebrospinal fluid; assay: Drug level in Sprague-Dawley rat cerebrospinal fluid at 10 mg/kg, po after 2 hrs; format: ADME, organism-based; design: dose 10 mg/kg, route oral; conditions: in vivo, 2 h; how it was run: as §2
[17] = Ratio of drug level from brain to plasma in Sprague-Dawley rat at 10 mg/kg, po after 2 hrs; format: ADME, organism-based; design: dose 10 mg/kg, route oral; how it was run: as §2
[18] = molecular target: T1, Neuropeptide Y receptor type 1 (Homo sapiens, UniProt P25929); assay: Binding affinity to human neuropeptide Y1 receptor
T1 sequence (P25929 whole entry): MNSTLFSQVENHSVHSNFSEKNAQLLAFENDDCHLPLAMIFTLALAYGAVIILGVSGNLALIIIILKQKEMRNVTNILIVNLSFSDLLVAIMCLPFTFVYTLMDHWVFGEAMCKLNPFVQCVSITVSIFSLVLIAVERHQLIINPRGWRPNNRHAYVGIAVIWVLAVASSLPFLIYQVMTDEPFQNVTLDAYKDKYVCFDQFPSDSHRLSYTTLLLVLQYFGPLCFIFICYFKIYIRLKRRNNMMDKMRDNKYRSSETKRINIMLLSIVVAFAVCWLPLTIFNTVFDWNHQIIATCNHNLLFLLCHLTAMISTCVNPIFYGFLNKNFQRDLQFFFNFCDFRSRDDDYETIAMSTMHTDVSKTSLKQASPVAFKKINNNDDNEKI

[19] = molecular target: T2, Neuropeptide Y receptor type 2 (Homo sapiens, UniProt P49146); assay: Binding affinity to human neuropeptide Y2 receptor
T2 sequence (P49146 whole entry): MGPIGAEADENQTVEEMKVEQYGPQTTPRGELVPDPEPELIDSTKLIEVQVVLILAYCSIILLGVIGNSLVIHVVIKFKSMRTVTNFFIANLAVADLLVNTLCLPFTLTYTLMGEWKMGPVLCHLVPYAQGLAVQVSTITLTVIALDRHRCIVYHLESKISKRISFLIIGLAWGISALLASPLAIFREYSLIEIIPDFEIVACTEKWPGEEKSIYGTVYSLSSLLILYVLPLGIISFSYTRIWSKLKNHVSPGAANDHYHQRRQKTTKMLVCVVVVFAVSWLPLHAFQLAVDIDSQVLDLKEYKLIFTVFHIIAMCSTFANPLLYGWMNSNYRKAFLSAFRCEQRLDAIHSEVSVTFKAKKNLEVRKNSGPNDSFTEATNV

[20] = molecular target: Neuropeptide Y receptor type 4 (Homo sapiens, UniProt P50391); assay: Binding affinity to human neuropeptide Y4 receptor
Neuropeptide Y receptor type 4, sequence (P50391 whole entry): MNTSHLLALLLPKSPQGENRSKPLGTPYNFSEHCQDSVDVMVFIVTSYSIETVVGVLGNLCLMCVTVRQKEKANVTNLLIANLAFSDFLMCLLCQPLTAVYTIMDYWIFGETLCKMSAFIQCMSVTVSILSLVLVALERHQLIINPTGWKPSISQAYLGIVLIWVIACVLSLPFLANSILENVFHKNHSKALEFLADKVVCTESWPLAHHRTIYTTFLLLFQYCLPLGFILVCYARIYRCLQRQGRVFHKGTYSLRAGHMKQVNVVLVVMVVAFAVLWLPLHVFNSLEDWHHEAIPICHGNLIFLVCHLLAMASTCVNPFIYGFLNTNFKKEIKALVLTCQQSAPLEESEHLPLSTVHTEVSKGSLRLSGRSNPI

[21] = Plasma clearance in Sprague-Dawley rat plasma at 1 mg/kg, iv administered as single dose; format: ADME, organism-based; design: dose 1 mg/kg, route intravenous
[22] = Volume of distribution at steady state in Sprague-Dawley rat at 1 mg/kg, iv and 1 mg/kg, po administered as single dose; format: ADME, organism-based; conditions: in vivo, read-out: Vdss
[23] = AUC (0 to infinity) in Sprague-Dawley rat at 1 mg/kg, po administered as single dose; format: ADME, organism-based; design: time infinity, dose 1 mg/kg, route oral; conditions: plasma
[24] = Cmax in Sprague-Dawley rat at 1 mg/kg, iv and 1 mg/kg, po administered as single dose; format: ADME, organism-based; conditions: in vivo
[25] = Plasma clearance in rhesus monkey plasma at 0.3 mg/kg, iv administered as single dose; format: ADME, organism-based, Macaca mulatta; design: dose 0.3 mg/kg, route intravenous
[26] = Volume of distribution at steady state in rhesus monkey at 1 mg/kg, po and 0.3 mg/kg, iv administered as single dose; format: ADME, organism-based, Macaca mulatta; conditions: in vivo, read-out: Vdss
[27] = AUC (0 to infinity) in rhesus monkey at 1 mg/kg, po administered as single dose; format: ADME, organism-based, Macaca mulatta; design: dose 1 mg/kg, route oral, time infinity; conditions: plasma
[28] = Bioavailability in Sprague-Dawley rat at 1 mg/kg, iv and 1 mg/kg, po administered as single dose; format: ADME, organism-based; conditions: in vivo
[29] = Cmax in rhesus monkey at 1 mg/kg, po and 0.3 mg/kg, iv administered as single dose; format: ADME, organism-based, Macaca mulatta; conditions: in vivo
[30] = Bioavailability in rhesus monkey at 1 mg/kg, po and 0.3 mg/kg, iv administered as single dose; format: ADME, organism-based, Macaca mulatta; conditions: in vivo
[31] = tested on: Rattus norvegicus; assay: Inhibition of D-[Trp34]NPY-induced acute food intake in Sprague-Dawley rat at 1 mg/kg, po pretreated 2 hrs prior to D-[Trp34]NPY challenge measured after 2 hrs; format: functional; how it was run: as §1
[32] = tested on: Mus musculus; assay: Reduction in body weight in moderately high fat diet-induced obese C57BL/6J mouse model at 10 mg/kg, po qid for 5 days followed by BID for 15 days; format: functional, organism-based; design: dose 10 mg/kg
[33] = tested on: Mus musculus; assay: Reduction in body weight in moderately high fat diet-induced obese C57BL/6J mouse model at 3 mg/kg, po qid for 5 days followed by BID for 15 days; format: functional, organism-based; design: dose 3 mg/kg
[34] = tested on: Rattus norvegicus; assay: Inhibition of D-[Trp34]NPY-induced acute food intake in Sprague-Dawley rat at 0.1 mg/kg, po pretreated 2 hrs prior to D-[Trp34]NPY challenge measured after 2 hrs; format: functional; how it was run: as §1

C[C@@H]1NC(c2cc(C#N)ccn2)=N[C@@]1(c1ccc(F)cc1)c1ccc(F)nc1
Activity [1]: inactive | Cmax [2]: 12000 nM | Activity [3]: Non-toxic | Activity [4]: 28% | Activity [5]: 29% | Activity [6]: 50% | Activity [7]: 46% | Activity [8]: -32% | Activity [9]: 7% | Cmax [10]: 25000 nM | inhibition in vivo at 0.3 mg/kg [11]: 54% | logD [12]: 3.2 | CLhep predicted [13]: 18 mL/min/kg | concentration at 2 h [14]: 2600 nM | Drug uptake [15]: 7 nmol/g | Drug uptake [16]: 0.21 µM | Kp at 2 h [17]: 2.7 | IC50 [18]: > 10 µM | IC50 [19]: > 10 µM | IC50 [20]: > 10 µM | clearance [21]: 20 mL/min/kg | Vd [22]: 6.2 L/kg | AUC(0-inf) [23]: 1.8 µM·h | Cmax [24]: 500 nM | clearance [25]: 8 mL/min/kg | Vd [26]: 4.4 L/kg | AUC(0-inf) [27]: 4.6 µM·h | bioavailability [28]: 77% | Cmax [29]: 590 nM | bioavailability [30]: 76% | inhibition in vivo at 1 mg/kg [31]: 93% | Activity [32]: Active | Activity [33]: Active | inhibition in vivo at 0.1 mg/kg [34]: 5%
